ChEMBL document CHEMBL4610079, “Anti-inflammatory Flavanones and Flavones from Tephrosia linearis” (2020)

Key:
Format in all cases: functional
PBMC [1] = test: Antiinflammatory activity in LPS-induced human PBMC cells assessed as IL-1beta release at 100 uM after 24 hrs by luminex based bead assay relative to control
How it was run: (§1)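 Pooled cryopreserved human PBMCs from three donors were thawed and resuspended in RPMI 1640 with 10% FBS, at 100 000 cells/well. Each test item was given at 100 μM from a 20 mM DMSO stock, with 0.5% final DMSO. It was co-incubated with 10 μg/mL LPS for 24 h at 37 °C and 5% CO2. Supernatant was read by MagPix cytokine bead array, expressed as % of LPS control, n = 1.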

PBMC [2] = test: Antiinflammatory activity in LPS-induced human PBMC cells assessed as IL-2 release at 100 uM after 24 hrs by luminex based bead assay relative to control; how it was run: as §1
PBMC [3] = test: Antiinflammatory activity in LPS-induced human PBMC cells assessed as IL-6 release at 100 uM after 24 hrs by luminex based bead assay relative to control; how it was run: as §1
PBMC [4] = test: Antiinflammatory activity in LPS-induced human PBMC cells assessed as GM-CSF release at 100 uM after 24 hrs by luminex based bead assay relative to control; how it was run: as §1
PBMC [5] = test: Antiinflammatory activity in LPS-induced human PBMC cells assessed as TNFalpha release at 100 uM after 24 hrs by luminex based bead assay relative to control; how it was run: as §1

Q: With COc1cc(-c2cc(=O)c3ccc(O)cc3o2)ccc1O as the compound, how does the Activity (PBMC [1]) read?
A: 109.22%

Q: And the Activity (PBMC [2])?
A: 57.64%

Q: And the Activity (PBMC [3])?
A: 100%

Q: What about the Activity (PBMC [4]) of the same compound?
A: 92.58%

Q: And the Activity (PBMC [5])?
A: 3.64%

Q: How did the Activity (PBMC [1]) turn out when C=C(C)C(O)Cc1c(O)cc2oc(-c3ccc(O)cc3)cc(=O)c2c1O (stereo not given) was run?
A: 103.28%

Q: What about the Activity (PBMC [2]) of the same compound?
A: 57.64%

Q: What about the Activity (PBMC [3]) of the same compound?
A: 238.54%

Q: What about the Activity (PBMC [4]) of the same compound?
A: 38.92%

Q: What about the Activity (PBMC [5]) of the same compound?
A: 5.2%

Q: How did the Activity (PBMC [1]) turn out when COc1cc2oc(-c3ccc(O)c(O)c3)c(O[C@@H]3O[C@@H](C)[C@H](O)[C@@H](O)[C@H]3O)c(=O)c2c(O)c1OC was run?
A: 148.44%

Q: What about the Activity (PBMC [2]) of the same compound?
A: 17.72%

Q: And the Activity (PBMC [3])?
A: 24.94%

Q: What about the Activity (PBMC [4]) of the same compound?
A: 48.79%

Q: And the Activity (PBMC [5])?
A: 3.83%

Q: For COc1cc([C@@H]2CC(=O)c3cc(OC)c(O)cc3O2)ccc1O, which Activity (PBMC [1]) is on record?
A: 220.43%

Q: What about the Activity (PBMC [2]) of the same compound?
A: 57.6%

Q: And the Activity (PBMC [3])?
A: 100%

Q: What about the Activity (PBMC [4]) of the same compound?
A: 35.76%

Q: And the Activity (PBMC [5])?
A: 12.55%

Q: Which results are given for COc1c2c(c(/C=C\C(C)(C)O)c3oc(-c4ccccc4)cc(=O)c13)OC(C)(C)C=C2?
A: Activity (PBMC [1]): 1.18%; Activity (PBMC [2]): 57.6%; Activity (PBMC [3]): 0%; Activity (PBMC [4]): 8.63%; Activity (PBMC [5]): 0.17%

Q: Which results are given for C=C(C)/C=C/c1c2c(c(O)c3c(=O)cc(-c4ccccc4)oc13)C=CC(C)(C)O2?
A: Activity (PBMC [1]): 169.84%; Activity (PBMC [2]): 17.72%; Activity (PBMC [3]): 622.32%; Activity (PBMC [4]): 78.39%; Activity (PBMC [5]): 1.89%

Q: COc1cc2c(c(O)c1CC=C(C)C)C(=O)C[C@@H](c1ccc(O)cc1)O2 was tested. Which Activity (PBMC [1]) did it give?
A: 102.34%

Q: And the Activity (PBMC [2])?
A: 57.64%

Q: What about the Activity (PBMC [3]) of the same compound?
A: 19.57%

Q: And the Activity (PBMC [4])?
A: 46.89%

Q: What about the Activity (PBMC [5]) of the same compound?
A: 6.38%

Q: Which Activity (PBMC [1]) does the source give for COc1cc(-c2cc(=O)c3cc(OC)c(O)cc3o2)ccc1O here?
A: 170.51%

Q: What about the Activity (PBMC [2]) of the same compound?
A: 17.72%

Q: What about the Activity (PBMC [3]) of the same compound?
A: 43.11%

Q: What about the Activity (PBMC [4]) of the same compound?
A: 17.39%

Q: What about the Activity (PBMC [5]) of the same compound?
A: 4.03%

Q: How did the Activity (PBMC [1]) turn out when CC(=O)OCC1(C)C=Cc2c(cc(O)c3c2O[C@H](c2ccccc2)CC3=O)O1 (stereo not given in full) was run?
A: 157.09%

Q: And the Activity (PBMC [2])?
A: 17.72%

Q: What about the Activity (PBMC [3]) of the same compound?
A: 43.39%

Q: And the Activity (PBMC [4])?
A: 40.97%

Q: And the Activity (PBMC [5])?
A: 2.66%

Q: What does the source list for C=C(C)/C=C/c1c2c(c(OC)c3c(=O)cc(-c4ccccc4)oc13)C=CC(C)(C)O2?
A: Activity (PBMC [1]): 75.85%; Activity (PBMC [2]): 57.6%; Activity (PBMC [3]): 97.43%; Activity (PBMC [4]): 83.73%; Activity (PBMC [5]): 3.15%

Q: COc1c2c(c(/C=C/C(C)(C)OC)c3oc(-c4ccccc4)cc(=O)c13)OC(C)(C)C=C2 was tested. Which Activity (PBMC [1]) did it give?
A: 68.27%

Q: And the Activity (PBMC [2])?
A: 57.6%

Q: What about the Activity (PBMC [3]) of the same compound?
A: 10.89%

Q: And the Activity (PBMC [4])?
A: 17.39%

Q: And the Activity (PBMC [5])?
A: 0.92%

Q: Which results are given for COc1c(O)cc2oc(-c3ccc(O)c(O)c3)c(O[C@@H]3O[C@@H](C)[C@H](O)[C@@H](O)[C@H]3O)c(=O)c2c1O?
A: Activity (PBMC [1]): 4.81%; Activity (PBMC [2]): 57.6%; Activity (PBMC [3]): 0.64%; Activity (PBMC [4]): 8.63%; Activity (PBMC [5]): 0.54%

Q: CC(C)=CCc1c(O)cc2oc(-c3ccc(O)cc3)cc(=O)c2c1O was tested. Which Activity (PBMC [1]) did it give?
A: 40.83%

Q: And the Activity (PBMC [2])?
A: 17.72%

Q: And the Activity (PBMC [3])?
A: 24.72%

Q: What about the Activity (PBMC [4]) of the same compound?
A: 48.79%

Q: And the Activity (PBMC [5])?
A: 5.01%

Q: With C=C(C)C(O)Cc1c(OC)cc2c(c1O)C(=O)C[C@@H](c1ccc(O)cc1)O2 (stereo not given in full) as the compound, how does the Activity (PBMC [1]) read?
A: 53.77%

Q: And the Activity (PBMC [2])?
A: 17.72%

Q: And the Activity (PBMC [3])?
A: 25.79%

Q: And the Activity (PBMC [4])?
A: 32.47%

Q: What about the Activity (PBMC [5]) of the same compound?
A: 4.03%

Q: How did the Activity (PBMC [1]) turn out when O=c1cc(-c2ccc(O)cc2)oc2cc(O)cc(O)c12 [APIGENIN] was run?
A: 105.17%

Q: What about the Activity (PBMC [2]) of the same compound?
A: 57.6%

Q: And the Activity (PBMC [3])?
A: 48.33%

Q: And the Activity (PBMC [4])?
A: 32.47%

Q: What about the Activity (PBMC [5]) of the same compound?
A: 4.22%

Q: Which results are given for CC1(C)C=Cc2c(cc(O)c3c(=O)cc(-c4ccc(O)cc4)oc23)O1 [ATALANTOFLAVONE]?
A: Activity (PBMC [1]): 48.35%; Activity (PBMC [2]): 57.64%; Activity (PBMC [3]): 7.23%; Activity (PBMC [4]): 4.87%; Activity (PBMC [5]): 1.12%

Q: With CC(C)Cc1ccc(C(C)C(=O)O)cc1 (stereo not given) [IBUPROFEN] as the compound, how does the Activity (PBMC [1]) read?
A: 199.29%

Q: What about the Activity (PBMC [2]) of the same compound?
A: 80.33%

Q: What about the Activity (PBMC [3]) of the same compound?
A: 46.46%

Q: What about the Activity (PBMC [4]) of the same compound?
A: 47.76%

Q: What about the Activity (PBMC [5]) of the same compound?
A: 12.23%

Q: O=c1cc(-c2ccc(O)c(O)c2)oc2cc(O)cc(O)c12 [LUTEOLIN] was tested. Which Activity (PBMC [1]) did it give?
A: 0.67%

Q: What about the Activity (PBMC [2]) of the same compound?
A: 57.6%

Q: What about the Activity (PBMC [3]) of the same compound?
A: 0.04%

Q: What about the Activity (PBMC [4]) of the same compound?
A: 8.63%

Q: What about the Activity (PBMC [5]) of the same compound?
A: 0.17%

Q: COc1cc(O)c2c(=O)cc(-c3ccc(O)c(OC)c3)oc2c1 [VELUTIN] was tested. Which Activity (PBMC [1]) did it give?
A: 0.8%

Q: And the Activity (PBMC [2])?
A: 57.6%

Q: What about the Activity (PBMC [3]) of the same compound?
A: 0.09%

Q: What about the Activity (PBMC [4]) of the same compound?
A: 8.63%

Q: And the Activity (PBMC [5])?
A: 0.92%
